The source made the active and inactive calls. The calls are words filed in the database; no cut-off is given here.
What was measured:
[1] = Drug uptake in human Caco2 cells assessed as intracellular level measured per mg of protein at 2 uM in presence of 50 uM verapamil P-gp inhibitor; format: ADME, cell-based; conditions: caco-2, 2 µM
Summary of the method: (§1)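 Caco-2 (TC7) monolayers, 2 μM substrate transported in HBSS at pH 7.4. Cyclosporine A (20 μM) or verapamil (50 μM) was added to the apical side. Intracellular amount was measured at the end of transport and normalised to lysate protein (BCA), in nmol/mg. Three independent experiments.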

[2] = Drug uptake in human Caco2 cells assessed as intracellular level measured per mg of protein at 2 uM; format: ADME, cell-based; conditions: caco-2, 2 µM
Summary of the method: (§2)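 Monolayers of Caco-2 (TC7; TEER >445 Ω/cm² for quality control), parental MDCKII, or MDR1-MDCKII cells. Bidirectional transport of 2 μM substrate in HBSS, pH 7.4 on both sides. Outputs were Pa-b, Pb-a and efflux ratio Pb-a/Pa-b, plus mass-balance recovery. Intracellular amount was measured at the end of transport and normalised to lysate protein (BCA). Three independent experiments.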

[3] = Permeability across apical to basolateral side in human Caco2 cells at 2 uM; format: ADME, cell-based; conditions: Caco-2, read-out: permeability; summary of the method: as §2
[4] = Drug uptake in human Caco2 cells assessed as intracellular level measured per mg of protein at 2 uM in presence of 20 uM cyclosporine A P-gp inhibitor; format: ADME, cell-based; conditions: caco-2, 2 µM; summary of the method: as §1
[5] = Permeability across apical to basolateral side in MDCK2 cells at 2 uM; format: ADME, cell-based, Canis lupus familiaris, MDCK-II; conditions: dog, MDCK; read-out: permeability; summary of the method: as §2
[6] = Permeability across basolateral to apical side in MDCK2 cells at 2 uM; format: ADME, cell-based, Canis lupus familiaris, MDCK-II; conditions: dog, MDCK; read-out: permeability; summary of the method: as §2
[7] = Efflux ratio of permeability from basolateral to apical side over apical to basolateral side in MDCK2 cells at 2 uM; format: ADME, cell-based, Canis lupus familiaris, MDCK-II; conditions: dog, MDCK; summary of the method: as §2
[8] = Drug uptake in MDCK2 cells assessed as intracellular level measured per mg of protein at 2 uM; format: ADME, cell-based, Canis lupus familiaris; conditions: dog, mdck-ii; summary of the method: as §2
[9] = test system: MDR1; experiment: Permeability across apical to basolateral side in MDCK2-MDR1 cells at 2 uM; format: ADME, cell-based, Canis lupus familiaris, MDCK-II; conditions: dog, MDCK-MDR1; read-out: permeability; summary of the method: as §2
[10] = test system: MDR1; experiment: Permeability across basolateral to apical side in MDCK2-MDR1 cells at 2 uM; format: ADME, cell-based, Canis lupus familiaris, MDCK-II; conditions: dog, MDCK-MDR1; read-out: permeability; summary of the method: as §2
[11] = test system: MDR1; experiment: Efflux ratio of permeability from basolateral to apical side over apical to basolateral side in MDCK2-MDR1 cells at 2 uM; format: ADME, cell-based, Canis lupus familiaris; conditions: dog, MDCK-MDR1; summary of the method: as §2
[12] = Drug uptake in MDCK2-MDR1 cells assessed as intracellular level measured per mg of protein at 2 uM; format: ADME, cell-based, Canis lupus familiaris; conditions: dog, mdck-ii; summary of the method: as §2
[13] = Tmax in wildtype FVB mouse at 10 mg/kg, po; format: ADME, organism-based; design: dose 10 mg/kg, route oral; conditions: in vivo
Summary of the method: (§3)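 Male mice aged 6–10 weeks, MDR1a/b knockout or wild-type FVB, fasted overnight. Single 10 mg/kg gavage dose in an oral suspending vehicle. Ten timed tail-snip blood samples (20–25 μl) were taken under isoflurane. Blood levels were measured by UPLC-MS; the standard curve spanned 19.5 nM–10 μM, with LLOQ 9.8 nM. Five mice per group; mean ± S.D.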

[14] = Cmax in wildtype FVB mouse at 10 mg/kg, po; format: ADME, organism-based; design: dose 10 mg/kg, route oral; conditions: in vivo; summary of the method: as §3
[15] = Drug elimination rate in wildtype FVB mouse at 10 mg/kg, po; format: ADME, organism-based; design: dose 10 mg/kg, route oral; conditions: in vivo; summary of the method: as §3
[16] = Half life in wildtype FVB mouse at 10 mg/kg, po; format: ADME, organism-based; design: dose 10 mg/kg, route oral; conditions: in vivo; summary of the method: as §3
[17] = Mean residence time (infinity) in wildtype FVB mouse at 10 mg/kg, po; format: ADME, organism-based; design: dose 10 mg/kg, route oral; conditions: in vivo; summary of the method: as §3
[18] = AUC (0 to time) in wildtype FVB mouse at 10 mg/kg, po; format: ADME, organism-based; design: dose 10 mg/kg, route oral; conditions: plasma; summary of the method: as §3
[19] = AUC (0 to infinity) in wildtype FVB mouse at 10 mg/kg, po; format: ADME, organism-based; design: time infinity, dose 10 mg/kg, route oral; conditions: plasma; summary of the method: as §3
[20] = Tmax in MDR1a/b(-/-) FVB mouse at 10 mg/kg, po; format: ADME, organism-based; design: dose 10 mg/kg, route oral; conditions: in vivo; summary of the method: as §3
[21] = Cmax in MDR1a/b(-/-) FVB mouse at 10 mg/kg, po; format: ADME, organism-based; design: dose 10 mg/kg, route oral; conditions: in vivo; summary of the method: as §3
[22] = Drug elimination rate in MDR1a/b(-/-) FVB mouse at 10 mg/kg, po; format: ADME, organism-based; design: dose 10 mg/kg, route oral; conditions: in vivo; summary of the method: as §3
[23] = Half life in MDR1a/b(-/-) FVB mouse at 10 mg/kg, po; format: ADME, organism-based; design: dose 10 mg/kg, route oral; conditions: in vivo; summary of the method: as §3
[24] = Mean residence time (infinity) in MDR1a/b(-/-) FVB mouse at 10 mg/kg, po; format: ADME, organism-based; design: dose 10 mg/kg, route oral; conditions: in vivo; summary of the method: as §3
[25] = AUC (0 to time) in MDR1a/b(-/-) FVB mouse at 10 mg/kg, po; format: ADME, organism-based; design: dose 10 mg/kg, route oral; conditions: plasma; summary of the method: as §3
[26] = AUC (0 to infinity) in MDR1a/b(-/-) FVB mouse at 10 mg/kg, po; format: ADME, organism-based; design: time infinity, dose 10 mg/kg, route oral; conditions: plasma; summary of the method: as §3
[27] = Oral bioavailability in rat; format: ADME, organism-based; conditions: in vivo
[28] = Cytotoxicity against mouse LM1 cells assessed as cell growth inhibition after 48 hrs by MTT assay; format: functional, cell-based; conditions: LM1, 48 h
[29] = Drug recovery in human Caco2 cells at 2 uM; format: ADME, cell-based; conditions: Caco-2, read-out: Drug recovery; summary of the method: as §2
[30] = Drug recovery in MDCK2 cells at 2 uM; format: ADME, cell-based, Canis lupus familiaris, MDCK-II; conditions: dog, MDCK; read-out: Drug recovery; summary of the method: as §2
[31] = test system: MDR1; experiment: Drug recovery in MDCK2-MDR1 cells at 2 uM; format: ADME, cell-based, Canis lupus familiaris, MDCK-II; conditions: dog, MDCK-MDR1; read-out: Drug recovery; summary of the method: as §2
[32] = Permeability across basolateral to apical side in human Caco2 cells at 2 uM; format: ADME, cell-based; conditions: Caco-2, read-out: permeability; summary of the method: as §2
[33] = Efflux ratio of permeability from basolateral to apical side over apical to basolateral side in human Caco2 cells at 2 uM; format: ADME, cell-based; conditions: Caco-2; summary of the method: as §2
[34] = test system: LM1; experiment: Cytotoxicity against mouse LM1 cells assessed as cell growth inhibition upto 100 uM after 48 hrs by MTT assay; format: functional, cell-based
Summary of the method: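 LM1 cells, a metastatic line derived from A/J mice, grown in DMEM with 10% FBS, 2 mM glutamine, penicillin/streptomycin and 1% nonessential amino acids. Seeded at 5×10^3 cells/well in 96-well plates, fed daily, and used 2–3 days after seeding.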

[35] = Efflux ratio of permeability from basolateral to apical side over apical to basolateral side in human Caco2 cells; conditions: Caco-2
[36] = Permeability across apical to basolateral side in human Caco2 cells; conditions: Caco-2

CC(C)=CCC[C@](C)(O[C@@H]1O[C@H](CO)[C@@H](O)[C@H](O)[C@H]1O)[C@H]1CC[C@]2(C)[C@@H]1[C@H](O)C[C@@H]1[C@@]3(C)CC[C@H](O)C(C)(C)[C@@H]3CC[C@]12C
Drug uptake [1]: 0.5 nmol/mg | Drug uptake [2]: 0.01 nmol/mg | Papp A→B at 2 µM [3]: 1.16 ×10⁻⁶ cm/s | Drug uptake [4]: 0.15 nmol/mg | Papp A→B at 2 µM [5]: 0.58 ×10⁻⁶ cm/s | Papp B→A at 2 µM [6]: 1.13 ×10⁻⁶ cm/s | efflux ratio at 2 µM [7]: 1.8 | Drug uptake [8]: 0.27 nmol/mg | Papp A→B at 2 µM [9]: 1.84 ×10⁻⁶ cm/s | Papp B→A at 2 µM [10]: 33.6 ×10⁻⁶ cm/s | efflux ratio at 2 µM [11]: 18.2 | Drug uptake [12]: 0.08 nmol/mg | Tmax [13]: 2.8 h | Cmax [14]: 130 nM | k el [15]: 3.61e-05 s⁻¹ | half-life [16]: 5.87 h | MRT inf [17]: 7.82 h | AUC [18]: 0.66 µM·h | AUC(0-inf) [19]: 0.75 µM·h | Tmax [20]: 5.6 h | Cmax [21]: 530 nM | k el [22]: 1.11e-05 s⁻¹ | half-life [23]: 18.7 h | MRT inf [24]: 30.7 h | AUC [25]: 7.7 µM·h | AUC(0-inf) [26]: 17.6 µM·h | bioavailability [27]: 5% | IC50 [28]: 18.4 µM | recovery at 2 µM [29]: 85% | recovery at 2 µM [30]: 85% | recovery at 2 µM [31]: 85% | Papp B→A at 2 µM [32]: 31 ×10⁻⁶ cm/s | efflux ratio at 2 µM [33]: 26.6

CC(C)=CCC[C@](C)(O[C@@H]1O[C@H](CO)[C@@H](O)[C@H](O)[C@H]1O)[C@H]1CC[C@]2(C)[C@@H]1[C@H](O)C[C@@H]1[C@@]3(C)CC[C@H](O[C@@H]4O[C@H](CO)[C@@H](O)[C@H](O)[C@H]4O)C(C)(C)[C@@H]3CC[C@]12C
growth inhibition (GI) [34]: inactive

C[C@H]1O[C@@H](O[C@H]2[C@@H](O)C[C@H](O[C@H]3[C@@H](O)C[C@H](O[C@H]4CC[C@@]5(C)[C@H](CC[C@@H]6[C@@H]5C[C@@H](O)[C@]5(C)[C@@H](C7=CC(=O)OC7)CC[C@]65O)C4)O[C@@H]3C)O[C@@H]2C)C[C@H](O)[C@@H]1O [DIGOXIN]
efflux ratio [35]: 21 | Papp A→B [36]: 1.48 ×10⁻⁶ cm/s | Papp A→B at 2 µM [9]: 0.298 ×10⁻⁶ cm/s | efflux ratio at 2 µM [11]: 64
